OXTR agonist: activates the human oxytocin receptor. P30559. CHO-OTR cells, Fluo-8 calcium fluorescence; normalized: DMSO 0%, oxytocin 100%. activation, % at 3 µM. actives 0.32% (n = 320,000);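 active = activation above the mean of all tested compounds plus 3 SD, cutoff set per screening run, cut at about 20% in these data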;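 note: peak over basal fluorescence ratio from a 100 s FLIPR kinetic read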
Target sequence (P30559 whole entry, looked up): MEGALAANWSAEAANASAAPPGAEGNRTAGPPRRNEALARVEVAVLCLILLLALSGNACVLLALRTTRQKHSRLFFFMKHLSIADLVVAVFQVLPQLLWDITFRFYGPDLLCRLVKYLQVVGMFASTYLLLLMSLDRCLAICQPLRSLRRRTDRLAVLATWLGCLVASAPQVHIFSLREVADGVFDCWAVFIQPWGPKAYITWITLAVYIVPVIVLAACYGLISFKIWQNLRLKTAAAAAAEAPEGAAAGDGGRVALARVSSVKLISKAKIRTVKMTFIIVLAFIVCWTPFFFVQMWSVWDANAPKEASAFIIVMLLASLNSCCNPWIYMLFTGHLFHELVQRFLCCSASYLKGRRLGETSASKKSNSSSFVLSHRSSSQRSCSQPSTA
OX1R antag-1: human HCRTR1 antagonism; actives 0.43% (n = 330,000); O43613; inhibition, % at 5 µM; CHO/OX1R cells, Fluo-8 calcium fluorescence, orexin A; AID 434989;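 active = inhibition above its plate's threshold, mean inhibition of all tested compounds on the plate plus 3 SD, cut at about 37% in these data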
V1R ag counter: counter-screen for oxytocin receptor agonists: human V1a receptor agonists. P37288. CHO-V1R cells, Fluo-8 calcium fluorescence, agonist mode; 0% DMSO, 100% 3 nM vasopressin. AID 2797. actives 0.25% (n = 320,000). activation, % at 3 µM;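 active = activation above the mean activation of all tested compounds plus 3 SD, per screening run, cut at about 20% in these data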;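 note: signal is peak over basal fluorescence ratio across a 100 second FLIPR read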
OXTR potentiate: potentiates the human oxytocin receptor response; P30559; CHO-OTR cells, Fluo-8 calcium fluorescence, potentiator mode; 0% = oxytocin EC15, 100% = EC100; activation, % at 3 µM; actives 0.061% (n = 320,000); AID 2445;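 active = activation above that plate's cutoff, the mean activation of tested compounds plus 3 SD, cut at about 6.6% in these data, passing the limit was not always enough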
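assay system = CHO-OTR cells, human receptor | schedule = compound 6 min at room temperature before oxytocin, 100 s read | detection = Fluo-8 intracellular calcium fluorescence, ex 470-495, em 515-575 nm | evaluation = normalized max/min fluorescence ratio, % activation | control set = EC15 oxytocin alone as 0%, 75 nM oxytocin (EC100) as 100%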
CHO parental Ca: counter-screen for OX1R antagonists: effect in parental CHO cells; parental CHO-K1, ATP-induced calcium, Fluo-8 fluorescence; inhibition, % at 5.6 µM; actives 0.63% (n = 330,000); AID 463079;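 active = inhibition above that plate's mean sample inhibition plus 3 SD, cut at about 26% in these data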
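Assay system: parental CHO cells; Read-out basis: percent inhibition of ATP-evoked calcium rise, normalized to controls; Benchmarks: ATP and no-ATP DMSO wells; Compound dosing: single nominal dose of 5.6 µM per compound; Signal: Fluo-8 calcium dye fluorescence; Also added: ATP as calcium-mobilizing challenge; Repeats: singlicate.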
OX1R antag-2: antagonists of human orexin 1 receptor (OX1R); O43613; OX1R-expressing cells, FRET antagonist read-out; actives 1.8% (n = 330,000); AID 485270; inhibition, % at 6.6 µM; in the data active = inhibition mostly above about 38%, no sharp cut-off; inactive = mostly below about 40%
OX1R HTRF conf: confirmation of human orexin 1 receptor antagonists, HTRF format. shares compounds with OX1R antag-2. OX1R-expressing cells, HTRF antagonist assay. inhibition, % at 6.6 µM. actives 49% (n = 1,800). AID 492964; in the data active = inhibition above about 55%;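 note: CHO cells expressing OX1R stimulated with orexin A at about EC80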
CHO-K1 HTRF cnt: counter-screen for OX1R antagonists: effect in parental CHO-K1 cells | shares compounds with OX1R antag-2 | HTRF counterscreen | inhibition, % at 6.6 µM | actives 48% (n = 1,800) | AID 493232; in the data active = inhibition above about 17%
Of the large screens only hits and unclear results are named; the others gave an inactive call (follow-up assays come after a bar, where shown). Sampled rows, rich in hits. Any-hit rate of the full collection: about 2.7%.

O=Nc1c(-c2c(O)[nH]c3cc(Br)ccc23)[nH]c2ccccc12	OX1R antag-2 98.4 | OX1R HTRF conf 78.9 | CHO-K1 HTRF cnt 25.6
COc1cc2c(cc1OC)-c1c(OC)c(OC)cc3ccnc(c13)C2=O	OX1R antag-2 80 | OX1R HTRF conf inactive | CHO-K1 HTRF cnt 26
CCCCn1c(-c2ccco2)n[nH]c1=S	none
COC(=O)c1c(=O)n(O)c2ccc(OC)cc2[n+]1[O-]	OX1R antag-2 87.9 | OX1R HTRF conf inactive | CHO-K1 HTRF cnt 47.3
C=CCNC(=O)c1ccc(NC(=O)CC2SC(N3CCCC3)=NC2=O)cc1 (stereo unspecified)	none
COc1cccc(CC(=O)OCC(=O)NCC(=O)Nc2cccc(C)c2C)c1	none
O=C1NC(=O)/C(=C\c2ccc(Oc3ccc([N+](=O)[O-])cn3)cc2)S1	OX1R antag-2 77.5 | OX1R HTRF conf inactive | CHO-K1 HTRF cnt inactive
Cc1cccnc1NC(=O)c1ccc([N+](=O)[O-])o1	OX1R antag-2 116.2 | OX1R HTRF conf inactive | CHO-K1 HTRF cnt 57.5
O=[N+]([O-])c1ccc(S(=O)(=O)N(CCCN2CCOCC2)Cc2cccs2)cc1	OX1R antag-2 86 | OX1R HTRF conf inactive | CHO-K1 HTRF cnt 43
CCOc1ccc(CCNC(=O)COC(=O)c2sccc2C)cc1OCC	none
O=S(=O)(c1cccc2nsnc12)N1CCCC1	none
Cn1c2ccccc2c2ncn(Cc3ccc(F)cc3)c(=O)c21	none
Cn1cnnc1SCC(=O)Nc1ccc(Cl)c(S(=O)(=O)N2CCOCC2)c1	none
CC1CCN(c2cc(N(C)CCO)c([N+](=O)[O-])c3nonc23)CC1	none
Cc1c(NC(=O)C(=O)/C=C(\O)c2ccc(Br)cc2)c(=O)n(-c2ccccc2)n1C	none
O=c1c2c(-c3ccc([N+](=O)[O-])cc3)csc2nc2n1CCC2	OX1R antag-2 94.9 | OX1R HTRF conf inactive | CHO-K1 HTRF cnt 48.3
O=C(CSc1ccc(-c2ccccc2)nn1)c1ccccc1	OX1R antag-2 81.6 | OX1R HTRF conf inactive | CHO-K1 HTRF cnt inactive
CCOC(=O)C1=C(C)NC(=S)NC1c1ccc(OCC(=O)N2CCCCC2)cc1 (stereo unspecified)	none
CC(=O)Oc1cccc(N2C(=O)c3cccc4c([N+](=O)[O-])ccc(c34)C2=O)c1	OX1R antag-2 115 | OX1R HTRF conf 99 | CHO-K1 HTRF cnt 72
O=C(CN(Cc1ccc(F)cc1)C(=O)CCC(=O)Nc1nccs1)NCC1CCCO1 (stereo unspecified)	none
O=C(CCC(=O)NNC(=O)c1ccc([N+](=O)[O-])cc1)NCc1ccccc1	OX1R antag-2 91 | OX1R HTRF conf inactive | CHO-K1 HTRF cnt 39
CCOc1ccc(NC2OCC(O)C(O)C2O)c([N+](=O)[O-])c1 (stereo unspecified)	OX1R antag-2 82.3 | OX1R HTRF conf inactive | CHO-K1 HTRF cnt 31.3
CC1CCN(S(=O)(=O)CCNC(=O)c2ccccc2)CC1	OX1R antag-2 88.9 | OX1R HTRF conf inactive | CHO-K1 HTRF cnt inactive
CCCCC1CCC(C(=O)N(C)CC(=O)Nc2cccc(OC)c2)CC1 (stereo unspecified)	none
Cc1nc2[nH]onc2c2nccc(=O)c12	OX1R antag-2 121 | OX1R HTRF conf inactive | CHO-K1 HTRF cnt 38
Cc1ccsc1C(=O)Nc1ccc(O)c(-c2nc3ccccc3s2)c1	OX1R antag-2 81 | OX1R HTRF conf 73 | CHO-K1 HTRF cnt inactive
CCOC(=O)CNC(=O)N(CCOC)CC1CCCN(C2Cc3ccccc3C2)C1 (stereo unspecified)	none
